Assay results: ChEMBL document CHEMBL3414565, “Discovery of novel AHLs as potent antiproliferative agents” (Eur J Med Chem, 2015)
pIC50: −log10 of the molar value.

Assays:
MCF7 [1] = assay: Induction of apoptosis in human MCF7 cells assessed as viable cells at 8 uM after 12 hrs by annexin V-FITC/propidium iodide staining-based flow cytometry (reference value: 85.4%); type: functional; settings: MCF7, 12 h, read-out: Activity
Method in brief: (§1)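 MCF-7 cells were plated at 5.0 × 10^6 cells/mL and held 12 or 24 h at 37 °C. Exponentially growing cells then received complete medium (blank) or compound at 0, 2, 4 or 8 for 12 or 24 h. Harvested cells were stained with Annexin V-FITC/PI and analysed by flow cytometry. Quadrants were scored as live, early apoptotic (annexin+/PI−), late apoptotic (double positive) and damaged (PI+ only).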

MCF7 [2] = assay: Induction of apoptosis in human MCF7 cells assessed as early apoptotic cells at 2 uM after 24 hrs by annexin V-FITC/propidium iodide staining-based flow cytometry (reference value: 4.5%); type: functional; method in brief: as §1
MCF7 [3] = assay: Induction of apoptosis in human MCF7 cells assessed as late apoptotic cells at 2 uM after 24 hrs by annexin V-FITC/propidium iodide staining-based flow cytometry (reference value: 2.1%); type: functional; method in brief: as §1
MCF7 [4] = assay: Induction of apoptosis in human MCF7 cells assessed as necrotic cells at 2 uM after 24 hrs by annexin V-FITC/propidium iodide staining-based flow cytometry (reference value: 6.2%); type: functional; method in brief: as §1
MCF7 [5] = assay: Induction of apoptosis in human MCF7 cells assessed as viable cells at 2 uM after 24 hrs by annexin V-FITC/propidium iodide staining-based flow cytometry (reference value: 87.1%); type: functional; settings: MCF7, 24 h, read-out: Activity; method in brief: as §1
MCF7 [6] = assay: Induction of apoptosis in human MCF7 cells assessed as late apoptotic cells at 4 uM after 24 hrs by annexin V-FITC/propidium iodide staining-based flow cytometry (reference value: 2.1%); type: functional; method in brief: as §1
MCF7 [7] = assay: Induction of apoptosis in human MCF7 cells assessed as late apoptotic cells at 8 uM after 24 hrs by annexin V-FITC/propidium iodide staining-based flow cytometry (reference value: 2.1%); type: functional; method in brief: as §1
MCF7 [8] = assay: Induction of apoptosis in human MCF7 cells assessed as necrotic cells at 8 uM after 24 hrs by annexin V-FITC/propidium iodide staining-based flow cytometry (reference value: 6.2%); type: functional; method in brief: as §1
MCF7 [9] = assay: Induction of apoptosis in human MCF7 cells assessed as viable cells at 8 uM after 24 hrs by annexin V-FITC/propidium iodide staining-based flow cytometry (reference value: 87.1%); type: functional; settings: MCF7, 24 h, read-out: Activity
MCF7 [10] = assay: Induction of apoptosis in human MCF7 cells at 2 to 8 uM by annexin V-FITC/propidium iodide staining-based flow cytometry; type: functional, cell-based; settings: TDE = time-dependent effect
MCF7 [11] = assay: Cell cycle arrest in human MCF7 cells assessed as accumulation at G1/G0 phase at 2 uM after 12 hrs by propidium iodide staining-based flow cytometry (reference value: 60.51%); type: functional
MCF7 [12] = assay: Cell cycle arrest in human MCF7 cells assessed as accumulation at G2/M phase at 2 uM after 12 hrs by propidium iodide staining-based flow cytometry (reference value: 16.53%); type: functional
MCF7 [13] = assay: Cell cycle arrest in human MCF7 cells assessed as accumulation at S phase at 4 uM after 12 hrs by propidium iodide staining-based flow cytometry (reference value: 26.65%); type: functional
MCF7 [14] = assay: Cell cycle arrest in human MCF7 cells assessed as accumulation at G2/M phase at 4 uM after 12 hrs by propidium iodide staining-based flow cytometry (reference value: 16.53%); type: functional
MCF7 [15] = assay: Cell cycle arrest in human MCF7 cells assessed as accumulation at S phase at 8 uM after 12 hrs by propidium iodide staining-based flow cytometry (reference value: 26.65%); type: functional
MCF7 [16] = assay: Cell cycle arrest in human MCF7 cells assessed as accumulation at G2/M phase at 8 uM after 12 hrs by propidium iodide staining-based flow cytometry (reference value: 16.53%); type: functional
MCF7 [17] = assay: Cell cycle arrest in human MCF7 cells assessed as accumulation at G2/M phase at 2 uM after 24 hrs by propidium iodide staining-based flow cytometry (reference value: 16.27%); type: functional
MCF7 [18] = assay: Cell cycle arrest in human MCF7 cells assessed as accumulation at G1/G0 phase at 4 uM after 24 hrs by propidium iodide staining-based flow cytometry (reference value: 46.77%); type: functional
MCF7 [19] = assay: Cell cycle arrest in human MCF7 cells assessed as accumulation at S phase at 4 uM after 24 hrs by propidium iodide staining-based flow cytometry (reference value: 40.08%); type: functional
MCF7 [20] = assay: Cell cycle arrest in human MCF7 cells assessed as accumulation at G2/M phase at 4 uM after 24 hrs by propidium iodide staining-based flow cytometry (reference value: 16.27%); type: functional
MCF7 [21] = assay: Cell cycle arrest in human MCF7 cells assessed as accumulation at G2/M phase after 12 to 24 hrs by propidium iodide staining-based flow cytometry; type: functional
MGC-803 = assay: Cytotoxicity against human MGC803 cells after 72 hrs by MTT assay; type: functional, cell-based; settings: MGC-803, 72 h
Method in brief: (§2)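 Cells were grown in RPMI1640 and seeded at 5 × 10^3 cells/well, then left 24 h at 37 °C. Medium was replaced with fresh medium holding a range of compound concentrations, from 10 mM DMSO stocks with final DMSO at most 0.1%. Exposure lasted 72 h. MTT (5 mg/mL) was added for 4 h at 37 °C, formazan was dissolved in DMSO and A570 was read. IC50 came from dose-response curves as mean ± SD of three independent experiments.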

MCF7 [22] = assay: Cytotoxicity against human MCF7 cells after 72 hrs by MTT assay; type: functional, cell-based; settings: MCF7, 72 h; method in brief: as §2
SMMC-7721 = assay: Cytotoxicity against human SMMC7721 cells after 72 hrs by MTT assay; type: functional, cell-based; settings: SMMC-7721, 72 h; method in brief: as §2
[23] = Cytotoxicity against human GES-1 cells after 72 hrs by MTT assay; type: cell-based; settings: GES1, 72 h
HEK293 = assay: Cytotoxicity against human HEK293 cells after 72 hrs by MTT assay; type: cell-based; settings: HEK293, 72 h
MCF7 [24] = assay: Induction of apoptosis in human MCF7 cells assessed as early apoptotic cells at 2 uM after 12 hrs by annexin V-FITC/propidium iodide staining-based flow cytometry (reference value: 7.2%); type: functional; method in brief: as §1
MCF7 [25] = assay: Induction of apoptosis in human MCF7 cells assessed as late apoptotic cells at 2 uM after 12 hrs by annexin V-FITC/propidium iodide staining-based flow cytometry (reference value: 2.7%); type: functional; method in brief: as §1
MCF7 [26] = assay: Induction of apoptosis in human MCF7 cells assessed as viable cells at 2 uM after 12 hrs by annexin V-FITC/propidium iodide staining-based flow cytometry (reference value: 85.4%); type: functional; settings: MCF7, 12 h, read-out: Activity; method in brief: as §1
MCF7 [27] = assay: Induction of apoptosis in human MCF7 cells assessed as late apoptotic cells at 4 uM after 12 hrs by annexin V-FITC/propidium iodide staining-based flow cytometry (reference value: 2.7%); type: functional; method in brief: as §1
MCF7 [28] = assay: Induction of apoptosis in human MCF7 cells assessed as necrotic cells at 4 uM after 12 hrs by annexin V-FITC/propidium iodide staining-based flow cytometry (reference value: 4.7%); type: functional; method in brief: as §1
MCF7 [29] = assay: Induction of apoptosis in human MCF7 cells assessed as viable cells at 4 uM after 12 hrs by annexin V-FITC/propidium iodide staining-based flow cytometry (reference value: 85.4%); type: functional; settings: MCF7, 12 h, read-out: Activity; method in brief: as §1
MCF7 [30] = assay: Induction of apoptosis in human MCF7 cells assessed as necrotic cells at 8 uM after 12 hrs by annexin V-FITC/propidium iodide staining-based flow cytometry (reference value: 4.7%); type: functional; method in brief: as §1

Compound O=C(CSC(=S)N[C@H]1CCOC1=O)Nc1ccc(C(=O)/C=C/c2ccccc2Cl)cc1 has a viability at 8 µM (MCF7 [1]) of 75.9%, an Activity (MCF7 [2]) of 16.4% and an Activity (MCF7 [3]) of 2.1%. It also gave an Activity (MCF7 [4]) of 5.7%, a viability at 2 µM (MCF7 [5]) of 75.8% and an Activity (MCF7 [6]) of 3%. For the same compound, the Activity (MCF7 [7]) was 6.1%, the Activity (MCF7 [8]) was 4.8% and the viability at 8 µM (MCF7 [9]) was 46%. For the same compound, the Activity (MCF7 [10]) was “tde”, the Activity (MCF7 [11]) was 67.5% and the Activity (MCF7 [12]) was 18.26%. The Activity (MCF7 [13]) was 24.4%, the Activity (MCF7 [14]) was 20.51% and the Activity (MCF7 [15]) was 25.84%. For the same compound, the Activity (MCF7 [16]) was 33.6%, the Activity (MCF7 [17]) was 26.69% and the Activity (MCF7 [18]) was 39.43%. The Activity (MCF7 [19]) was 20.43%, the Activity (MCF7 [20]) was 47.37% and the Activity (MCF7 [21]) was “Dose-dependent effect”. It also gave a pIC50 (MGC-803) of 4.91, a pIC50 (MCF7 [22]) of 5.25 and a pIC50 (SMMC-7721) of 4.69. For the same compound, the pIC50 [23] was 4.63, the pIC50 (HEK293) was 4.68 and the Activity (MCF7 [24]) was 11.4%. The Activity (MCF7 [25]) was 1.7%, the viability at 2 µM (MCF7 [26]) was 82.1% and the Activity (MCF7 [27]) was 1.7%. For the same compound, the Activity (MCF7 [28]) was 5.6%, the viability at 4 µM (MCF7 [29]) was 77.9% and the Activity (MCF7 [30]) was 3.5%.
